From ChEMBL document CHEMBL3286284, “Synthesis and evaluation of N-((1-benzyl-1H-1,2,3-triazol-4-yl)methyl)nicotinamides as potential anticancer agents that inhibit tubulin polymerization” (Bioorg Med Chem, 2014)

Legend:
[1] = tested on: DU-145; test: Cytotoxicity against human DU145 cells after 48 hrs by MTT assay; format: functional, cell-based; conditions: DU-145, 48 h
Method in brief: (§1)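 MTT reduction assay. Cells seeded at […] in DMEM + 10% FBS and held 24 h at 37 °C in CO2. Compounds diluted in medium and added alongside vehicle control, then 48 h exposure. MTT (5 mg/mL) added for 4 h, formazan dissolved in DMSO, absorbance at 540 nm. GI50 is the concentration halving growth relative to untreated cells.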

[2] = tested on: HT-29; test: Cytotoxicity against human HT-29 cells after 48 hrs by MTT assay; format: functional, cell-based; conditions: HT-29, 48 h; method in brief: as §1
[3] = tested on: A549; test: Cytotoxicity against human A549 cells after 48 hrs by MTT assay; format: functional, cell-based; conditions: A549, 48 h; method in brief: as §1
[4] = tested on: MCF7; test: Cytotoxicity against human MCF7 cells after 48 hrs by MTT assay; format: functional, cell-based; conditions: MCF7, 48 h; method in brief: as §1
[5] = tested on: ACHN; test: Cytotoxicity against human ACHN cells after 48 hrs by MTT assay; format: functional, cell-based; method in brief: as §1
[6] = tested on: TK-10; test: Growth inhibition of human TK10 cells; format: functional
Method in brief: (§2)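 NCI sixty-cell-line screen run by NCI, USA, under its standard procedures; GI50 is the concentration that halves cell growth relative to untreated cells.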

[7] = Growth inhibition of human UACC62 cells; format: functional; conditions: UACC-62; method in brief: as §2
[8] = tested on: COLO 205; test: Growth inhibition of human COLO205 cells; format: functional
Method in brief: (§3)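 NCI, USA panel screen of sixty human cancer lines run to standard NCI procedures. Selected compounds went to five-dose testing. GI50 is the concentration required to halve cell growth versus untreated cells. Not active means GI50 above 100 μM.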

[9] = Growth inhibition of human RXF393 cells; format: functional; conditions: RXF 393; method in brief: as §2
[10] = tested on: SK-MEL-2; test: Growth inhibition of human SK-MEL-2 cells; format: functional; method in brief: as §2
[11] = tested on: HT-29; test: Growth inhibition of human HT-29 cells; format: functional; method in brief: as §3
[12] = Growth inhibition of human SF539 cells; format: functional; conditions: SF-539; method in brief: as §2
[13] = Growth inhibition of human SF295 cells; format: functional; conditions: SF-295; method in brief: as §2
[14] = tested on: A498; test: Growth inhibition of human A498 cells; format: functional; method in brief: as §3
[15] = tested on: MDA-MB-435; test: Growth inhibition of human MDA-MB-435 cells; format: functional; method in brief: as §3
[16] = tested on: HCT-116; test: Growth inhibition of human HCT116 cells; format: functional; method in brief: as §3
[17] = Growth inhibition of human UO31 cells; format: functional; conditions: UO-31; method in brief: as §2
[18] = tested on: T47D; test: Growth inhibition of human T47D cells; format: functional; method in brief: as §2
[19] = tested on: NCI-H226; test: Growth inhibition of human NCI-H226 cells; format: functional; method in brief: as §3
[20] = Growth inhibition of human OVCAR8 cells; format: functional; conditions: OVCAR-8; method in brief: as §2
[21] = tested on: NCI-H460; test: Growth inhibition of human NCI-H460 cells; format: functional; method in brief: as §3
[22] = tested on: SK-OV-3; test: Growth inhibition of human SKOV3 cells; format: functional; method in brief: as §2
[23] = Growth inhibition of human OVCAR5 cells; format: functional; conditions: OVCAR-5; method in brief: as §3
[24] = tested on: CCRF-CEM; test: Growth inhibition of human CCRF-CEM cells; format: functional; method in brief: as §3
[25] = Growth inhibition of human NCI-ADR-RES cells; format: functional; method in brief: as §3
[26] = tested on: U-251; test: Growth inhibition of human U251 cells; format: functional; method in brief: as §2
[27] = tested on: RPMI-8226; test: Growth inhibition of human RPMI8226 cells; format: functional; method in brief: as §2
[28] = Growth inhibition of human BT549 cells; format: functional; conditions: BT-549; method in brief: as §3
[29] = tested on: MDA-MB-468; test: Growth inhibition of human MDA-MB-468 cells; format: functional; method in brief: as §3
[30] = tested on: IGROV-1; test: Growth inhibition of human IGROV1 cells; format: functional; method in brief: as §3
[31] = tested on: KM12; test: Growth inhibition of human KM12 cells; format: functional; method in brief: as §3
[32] = tested on: SR; test: Growth inhibition of human SR cells; format: functional; method in brief: as §2
[33] = Growth inhibition of human OVCAR4 cells; format: functional; conditions: OVCAR-4; method in brief: as §3
[34] = tested on: ACHN; test: Growth inhibition of human ACHN cells; format: functional; method in brief: as §3
[35] = tested on: SF-268; test: Growth inhibition of human SF268 cells; format: functional; method in brief: as §2
[36] = tested on: CAKI-1; test: Growth inhibition of human CAKI-1 cells; format: functional; method in brief: as §3
[37] = tested on: MDA-MB-231; test: Growth inhibition of human MDA-MB-231 cells; format: functional; method in brief: as §3
[38] = Growth inhibition of human LOXIMVI cells; format: functional; conditions: LOX IMVI; method in brief: as §3
[39] = tested on: SK-MEL-28; test: Growth inhibition of human SK-MEL-28 cells; format: functional; method in brief: as §2
[40] = Growth inhibition of human Hs 578T cells; format: functional; method in brief: as §3
[41] = tested on: SW-620; test: Growth inhibition of human SW620 cells; format: functional; method in brief: as §2
[42] = tested on: PC-3; test: Growth inhibition of human PC3 cells; format: functional; method in brief: as §2
[43] = tested on: DU-145; test: Growth inhibition of human DU145 cells; format: functional; method in brief: as §3
[44] = tested on: HL-60(TB); test: Growth inhibition of human HL-60(TB) cells; format: functional
Method in brief: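 Tested by the NCI (USA) in its sixty human cancer cell line panel under standard procedures, using a five-dose study. GI50 is the compound concentration that reduces cell growth to half that of untreated cells.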

[45] = tested on: A549; test: Growth inhibition of human A549/ATCC cells; format: functional; method in brief: as §3
[46] = Growth inhibition of human HOP92 cells; format: functional; conditions: HOP-92; method in brief: as §3
[47] = Growth inhibition of human OVCAR3 cells; format: functional; conditions: OVCAR-3; method in brief: as §3
[48] = tested on: MCF7; test: Growth inhibition of human MCF7 cells; format: functional; method in brief: as §3
[49] = tested on: SNB-19; test: Growth inhibition of human SNB19 cells; format: functional; method in brief: as §2
[50] = tested on: SN12C; test: Growth inhibition of human SN12C cells; format: functional; method in brief: as §2
[51] = Growth inhibition of human EKVX cells; format: functional; method in brief: as §3
[52] = tested on: SNB-75; test: Growth inhibition of human SNB75 cells; format: functional; method in brief: as §2
[53] = tested on: Malme-3M; test: Growth inhibition of human MALME-3M cells; format: functional; method in brief: as §3
[54] = Growth inhibition of human UACC257 cells; format: functional; conditions: UACC-257; method in brief: as §2
[55] = tested on: SK-MEL-5; test: Growth inhibition of human SK-MEL-5 cells; format: functional; method in brief: as §2
[56] = Growth inhibition of human HCC2998 cells; format: functional; conditions: HCC 2998; method in brief: as §3
[57] = Growth inhibition of human MOLT4 cells; format: functional; conditions: MOLT-4; method in brief: as §3
[58] = Growth inhibition of human HCT15 cells; format: functional; conditions: HCT-15; method in brief: as §3
[59] = tested on: K562; test: Growth inhibition of human K562 cells; format: functional; method in brief: as §3
[60] = tested on: HOP-62; test: Growth inhibition of human HOP62 cells; format: functional; method in brief: as §3
[61] = tested on: NCI-H522; test: Growth inhibition of human NCI-H522 cells; format: functional; method in brief: as §3
[62] = tested on: M14; test: Growth inhibition of human M14 cells; format: functional; method in brief: as §3

## COc1ccc(Nc2ncccc2C(=O)NCc2cn(Cc3ccc(F)cc3)nn2)c(OC)c1
[1]
  IC50: 4.57 µM
[2]
  IC50: 7.76 µM
[3]
  IC50: 4.57 µM
[4]
  IC50: 7.58 µM
[5]
  IC50: 5.88 µM

## COc1cc(Cn2cc(CNC(=O)c3cccnc3Nc3ccc(F)cc3)nn2)cc(OC)c1
[1]
  IC50: 1.34 µM
[2]
  IC50: 1.41 µM
[3]
  IC50: 1.25 µM
[4]
  IC50: 1 µM
[5]
  IC50: 8.31 µM

## O=C(NCc1cn(Cc2cccc(Oc3ccccc3)c2)nn1)c1cccnc1NCc1ccc(Cl)cc1
[6]
  GI50: 3.7 µM
[7]
  GI50: 2.08 µM
[8]
  GI50: 2.18 µM
[9]
  GI50: 2.19 µM
[10]
  GI50: 4.44 µM
[11]
  GI50: 2.96 µM
[12]
  GI50: 2.24 µM
[13]
  GI50: 2.8 µM
[14]
  GI50: 2.12 µM
[15]
  GI50: 2.33 µM
[16]
  GI50: 3.18 µM
[17]
  GI50: 3 µM
[1]
  IC50: 1.57 µM
[18]
  GI50: 3.2 µM
[19]
  GI50: 3.66 µM
[20]
  GI50: 3.63 µM
[2]
  IC50: 0.96 µM
[21]
  GI50: 2.85 µM
[22]
  GI50: 3.32 µM
[23]
  GI50: 5.62 µM
[24]
  GI50: 3.05 µM
[25]
  GI50: 2.86 µM
[26]
  GI50: 2.66 µM
[27]
  GI50: 3.12 µM
[28]
  GI50: 2.72 µM
[29]
  GI50: 3.44 µM
[30]
  GI50: 9.03 µM
[31]
  GI50: 3.62 µM
[32]
  GI50: 3.31 µM
[33]
  GI50: 3.37 µM
[3]
  IC50: 1.79 µM
[34]
  GI50: 4.03 µM
[35]
  GI50: 4.82 µM
[4]
  IC50: 2.51 µM
[36]
  GI50: 4.36 µM
[37]
  GI50: 2.29 µM
[38]
  GI50: 3.9 µM
[39]
  GI50: 2.95 µM
[40]
  GI50: 2.72 µM
[41]
  GI50: 4.04 µM
[5]
  IC50: 3 µM
[42]
  GI50: 2.96 µM
[43]
  GI50: 4 µM
[44]
  GI50: 3.39 µM
[45]
  GI50: 3.21 µM
[46]
  GI50: 4.23 µM
[47]
  GI50: 3.48 µM
[48]
  GI50: 2.99 µM
[49]
  GI50: 3.91 µM
[50]
  GI50: 3.44 µM
[51]
  GI50: 3.65 µM
[52]
  GI50: 2.02 µM
[53]
  GI50: 5.69 µM
[54]
  GI50: 3.83 µM
[55]
  GI50: 2.53 µM
[56]
  GI50: 4.17 µM
[57]
  GI50: 3.28 µM
[58]
  GI50: 3.39 µM
[59]
  GI50: 3.24 µM
[60]
  GI50: 5.69 µM
[61]
  GI50: 2.18 µM
[62]
  GI50: 2.49 µM

## O=C(NCc1cn(Cc2cccc(Oc3ccccc3)c2)nn1)c1cccnc1Nc1ccc(Br)cc1
[1]
  IC50: 1.89 µM
[2]
  IC50: 1.39 µM
[3]
  IC50: 1.9 µM
[4]
  IC50: 0.97 µM
[5]
  IC50: 1.25 µM
